How the values were obtained:
[1] = molecular target: T1, Glucose-dependent insulinotropic receptor (Homo sapiens, UniProt Q8TDV5); test: Agonist activity at human GPR119 transfected in HEK293 cells assessed as concentration for 50 % cAMP stimulation of oleylethanolamine; assay type: functional, cell-based
T1 sequence (Q8TDV5 whole entry): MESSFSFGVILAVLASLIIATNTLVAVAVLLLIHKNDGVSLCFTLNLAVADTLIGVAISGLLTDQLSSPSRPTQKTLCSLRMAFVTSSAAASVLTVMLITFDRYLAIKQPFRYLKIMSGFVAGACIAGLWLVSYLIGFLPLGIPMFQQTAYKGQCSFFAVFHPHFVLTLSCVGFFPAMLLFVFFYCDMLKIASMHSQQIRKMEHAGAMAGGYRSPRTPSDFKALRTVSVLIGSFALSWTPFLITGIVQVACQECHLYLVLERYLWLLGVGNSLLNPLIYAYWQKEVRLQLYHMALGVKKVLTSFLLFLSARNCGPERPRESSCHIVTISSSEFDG
Summary of the method: (§1)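 HEK293 cells seeded at 4 × 10³ cells/well and grown 24 h, then transiently transfected with a human GPR119 expression plasmid by lipofection. After 24 h, compounds were applied in KRBH buffer with 0.1% BSA and IBMX for 60 min at 37 °C. Cells were lysed 10 min at room temperature (phosphate/KF/Triton, pH 7.0), and cAMP was read by HTRF.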

[2] = molecular target: T2, Glucose-dependent insulinotropic receptor (Homo sapiens) (UniProt Q8TDV5); test: Agonist activity at human GPR119 transfected in HEK293 cells assessed as cAMP stimulation relative to maximal effect of oleylethanolamine; assay type: functional, cell-based; summary of the method: as §1
T2 sequence (whole entry): T1 sequence (Q8TDV5 whole entry)

EC50 [1] [nM] | Emax [2] [%] | Compound
1.4 | – | CC(C)(C)OC(=O)N1[C@@H]2CC[C@H]1C[C@@H](Oc1ncnc(Nc3ccc(S(C)(=O)=O)cc3F)c1[N+](=O)[O-])C2 (stereo in doubt; 14) [listing 1 of 2 here]
11.5 | 139 | CC(C)(C)OC(=O)N1[C@@H]2CC[C@H]1C[C@H](Nc1ncnc(Nc3ccc(S(C)(=O)=O)cc3)c1[N+](=O)[O-])C2
– | 100 | CCCCCCCC/C=C\CCCCCCCC(=O)NCCO
1.5 | – | CC(C)(C)OC(=O)N1[C@@H]2CC[C@H]1C[C@@H](Oc1ncnc(Nc3ccc(S(C)(=O)=O)cc3F)c1[N+](=O)[O-])C2 (stereo in doubt; 12) [listing 1 of 2 here]
4.9 | – | CC(C)(C)OC(=O)N1[C@@H]2CC[C@H]1C[C@@H](Oc1ncnc(Nc3ccc(S(C)(=O)=O)cc3)c1[N+](=O)[O-])C2 (stereo in doubt; 11) [listing 1 of 2 here]
1.5 | 99 | CC(C)(C)OC(=O)N1[C@@H]2CC[C@H]1C[C@H](Nc1ncnc(Nc3ccc(S(C)(=O)=O)cc3F)c1[N+](=O)[O-])C2
– | 116 | CC(C)(C)OC(=O)N1[C@@H]2CC[C@H]1C[C@@H](Oc1ncnc(Nc3ccc(S(C)(=O)=O)cc3F)c1[N+](=O)[O-])C2 (stereo in doubt; 12) [listing 2 of 2 here]
> 10000 | 41 | CC(C)(C)OC(=O)N1[C@@H]2CC[C@H]1C[C@@H](CNc1ncnc(Nc3ccc(S(C)(=O)=O)cc3)c1[N+](=O)[O-])C2
14.5 | – | CC(C)(C)OC(=O)N1[C@@H]2CC[C@H]1C[C@@H](Oc1ncnc(Nc3ccc(S(C)(=O)=O)cc3)c1[N+](=O)[O-])C2 (stereo in doubt; 13) [listing 1 of 2 here]
– | 99 | CC(C)(C)OC(=O)N1[C@@H]2CC[C@H]1C[C@@H](Oc1ncnc(Nc3ccc(S(C)(=O)=O)cc3)c1[N+](=O)[O-])C2 (stereo in doubt; 11) [listing 2 of 2 here]
6.7 | 53 | CC(C)(C)OC(=O)N1[C@@H]2CC[C@H]1C[C@@H](CNc1ncnc(Nc3ccc(S(C)(=O)=O)cc3F)c1[N+](=O)[O-])C2
– | 65 | CC(C)(C)OC(=O)N1[C@@H]2CC[C@H]1C[C@@H](Oc1ncnc(Nc3ccc(S(C)(=O)=O)cc3F)c1[N+](=O)[O-])C2 (stereo in doubt; 14) [listing 2 of 2 here]
– | 69 | CC(C)(C)OC(=O)N1[C@@H]2CC[C@H]1C[C@@H](Oc1ncnc(Nc3ccc(S(C)(=O)=O)cc3)c1[N+](=O)[O-])C2 (stereo in doubt; 13) [listing 2 of 2 here]
